Bioassay records: PubChem BioAssay, several laboratories
Hits are enriched below; roughly 2.1% of the tested compounds scored in any of these assays.
GRK2 inh: inhibitors of human GRK2 displacing RNA aptamer | bead flow cytometry, FAM-aptamer displacement from GRK2 | inhibition of aptamer binding, % at 10 µM | AID 488847 | P25098 | 0.59% of 330,000 active;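 active means inhibition of aptamer binding above 40%, roughly 3 SD of noise, on plates passing a quality check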;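 further: median bead fluorescence of bound FAM aptamer so fluorescent compounds give negative values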
Target sequence (P25098 whole entry, looked up): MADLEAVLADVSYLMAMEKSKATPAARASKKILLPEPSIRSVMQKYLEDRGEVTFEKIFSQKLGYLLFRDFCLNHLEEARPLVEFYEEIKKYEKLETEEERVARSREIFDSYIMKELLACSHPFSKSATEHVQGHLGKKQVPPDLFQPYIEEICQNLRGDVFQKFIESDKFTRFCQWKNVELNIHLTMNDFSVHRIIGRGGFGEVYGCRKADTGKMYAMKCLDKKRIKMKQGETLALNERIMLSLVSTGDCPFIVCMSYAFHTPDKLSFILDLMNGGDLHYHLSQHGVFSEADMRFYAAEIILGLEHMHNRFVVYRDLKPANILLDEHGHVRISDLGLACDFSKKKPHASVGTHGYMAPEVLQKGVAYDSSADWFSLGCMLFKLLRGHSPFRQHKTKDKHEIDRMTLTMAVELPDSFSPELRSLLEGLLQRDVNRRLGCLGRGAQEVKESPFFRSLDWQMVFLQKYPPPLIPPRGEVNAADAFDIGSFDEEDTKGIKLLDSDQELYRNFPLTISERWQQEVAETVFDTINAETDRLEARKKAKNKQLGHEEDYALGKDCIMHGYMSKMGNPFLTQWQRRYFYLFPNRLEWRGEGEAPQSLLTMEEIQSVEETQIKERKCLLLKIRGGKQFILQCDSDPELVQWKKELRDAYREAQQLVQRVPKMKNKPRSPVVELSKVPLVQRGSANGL
SUMO1 PPI mod: SUMO1-SIM interaction modulation. SUMO1 binding to a labelled peptide, TR-FRET, 1 h. inhibition, % at 20 µM. 0.33% of 360,000 active. AID 602429; in the data active means inhibition above about 37%
DNMT1 block: blocks human DNA methyltransferase DNMT1. 0.83% of 360,000 active. DNMT1 molecular beacon, Hinp1I cleavage, fluorescence. P26358. inhibition (reported as % activation of signal), % at 10 µM; in the data active means inhibition above about 50%
LMPTP block: LMPTP (human) inhibition; recombinant LMPTP-A, OMFP fluorogenic substrate, fluorescence intensity; inhibition, % at 20 µM; 0.22% of 360,000 active; AID 651560;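 active means compounds that cut the enzyme signal by at least half of the control window in the single-dose screen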;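 further: plate controls were DMSO wells with enzyme plus substrate for no effect and substrate without enzyme for full effect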
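Test system: LMPTP-A, protein tyrosine phosphatase of low molecular weight; Input: 0.625 nM enzyme; Incubation: 50 min dark incubation at room temperature; Signal: endpoint fluorescence intensity from OMFP dephosphorylation; Read-out basis: % inhibition versus control wells.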
STEP inh: inhibitors of human striatal-enriched phosphatase STEP; recombinant STEP, OMFP fluorogenic substrate, fluorescence; inhibition, % at 20 µM; 0.25% of 360,000 active; AID 588621;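 active means inhibition at 20 µM, scaled per plate between control wells, above about 37%, limit read from the data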;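 further: 0% = DMSO with enzyme and substrate and 100% = substrate only without enzyme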
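Test system: STEP tyrosine phosphatase / Reagent: OMFP at 25 µM / Doses: 20 µM, 1% DMSO / Read-out: percent inhibition scaled to no-enzyme and uninhibited-enzyme controls, plate-pattern corrected / Detection: FITC-channel fluorescence of OMFP product / Medium: Bis-Tris buffer pH 6.0, 2.5 mM DTT, 0.005% Tween 20 / Schedule: 20 min at room temperature, dark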
Scp1 inh: inhibitors of human Scp-1 phosphatase; inhibition, % at 20 µM; Recombinant Scp1, phosphopeptide, malachite green phosphate absorbance; 0.88% of 340,000 active; Q9GZU7;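 active means inhibition above about 50% at 20 µM, limit read from the data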;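 further: plate controls were DMSO wells with enzyme for no effect and wells lacking enzyme for full effect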
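Test system: SCP-1 phosphatase catalytic domain, residues 76-261; measured by: colorimetric phosphate reagent with accelerator and stabiliser, absorbance at 630 nm; timing: enzyme reaction 45 min at room temperature, colour 5 min, stabilisation 30 min; also added: Phosphorylated 17-residue peptide substrate; compound dosing: one concentration, 20 µM, with 1.0% DMSO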
GRK2 inh confirm: human GRK2 inhibition confirmation, cherry pick 1; shares compounds with GRK2 inh; 4% of 2,000 active; aptamer displacement, % at 10 µM; bead-bound GRK2, FAM-aptamer displacement, flow cytometry;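 active means aptamer displacement above 40%, near three times the noise of non-fluorescent compounds, on plates passing quality checks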;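 further: negative values mostly reflect intrinsic compound fluorescence rather than true enhancement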
FAM quench CP1: aptamer fluorescence quenching in GRK2 counter-screen; fluorescence response (% of DMSO), % at 10 µM; Carboxyfluorescein RNA aptamer on beads, flow cytometry quenching; active compounds read low; 2,000 tested, under 10 active; shares compounds with GRK2 inh;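 active means compounds that quench the bead-bound fluorescent RNA probe, cutting fluorescence to under half of the solvent control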;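 further: counterscreen run without GRK2 so only probe quenching by compound is measured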
Active calls of the source: *.

How did CC1C/C(=C/c2ccco2)C(=O)/C(=C/c2ccco2)C1 (stereo not given) do in these assays?
GRK2 inh: 20.0

What do the screens show for `O=C(c1cc(COc2ccc(F)cc2Cl)on1)N1CCSCC1`?
GRK2 inh: 29.0; SUMO1 PPI mod: -2.4; DNMT1 block: -1.0; LMPTP block: -1.4; STEP inh: -3.0; Scp1 inh: -9.2

Results for COc1ccc(CC(=O)OCC(=O)NCc2ccco2)cc1OC ?
GRK2 inh: 2.0; SUMO1 PPI mod: 4.4; DNMT1 block: 11.6; LMPTP block: -2.1; STEP inh: 0.2; Scp1 inh: 33.8

Results for CNC(=O)c1c[nH]c2ccc(S(=O)(=O)Nc3ccccc3F)cc2c1=O ?
GRK2 inh: 93.0*; SUMO1 PPI mod: 13.7; DNMT1 block: 12.7; LMPTP block: 0.8; STEP inh: 9.7; Scp1 inh: 20.8; GRK2 inh confirm: 8.4; FAM quench CP1: 102.6

Results for CCOc1ccc(NC(=O)CN(C)C(=O)c2cc(-c3ccco3)nc3ccccc23)cc1OCC ?
SUMO1 PPI mod: -5.4; DNMT1 block: -0.8; LMPTP block: 1.6; STEP inh: 1.1; Scp1 inh: -4.9; GRK2 inh confirm: 1.0; FAM quench CP1: 96.2

Results for CC(=O)OC(COc1ccccc1)Cn1cnc2cc(C)c(C)cc21 (stereo not given) ?
GRK2 inh: 0.0; SUMO1 PPI mod: 1.7; DNMT1 block: -0.6; LMPTP block: -1.8; STEP inh: -2.5; Scp1 inh: 10.1

Results for COc1cc2c(cc1OC)C(C)N(S(=O)(=O)c1ccc(C)cc1)CC2 (stereo not given) ?
GRK2 inh: 49.0*; SUMO1 PPI mod: 9.6; DNMT1 block: 0.4; LMPTP block: 0.8; STEP inh: -1.6; Scp1 inh: -34.0; GRK2 inh confirm: -10.5; FAM quench CP1: 94.3

What do the screens show for `COc1cccc(C2CC(C(F)(F)F)n3nc(C(=O)Nc4c(C)n(C)n(-c5ccccc5)c4=O)cc3N2)c1` (stereo not given)?
GRK2 inh: 3.0; SUMO1 PPI mod: -2.0; DNMT1 block: 1.6; LMPTP block: -0.7; STEP inh: -3.0; Scp1 inh: -6.5

Results for COC1=NC(=C(c2ccccc2)c2ccccc2)OC1=O ?
SUMO1 PPI mod: 5.4; DNMT1 block: 1.4; LMPTP block: 0.6; STEP inh: -1.2; Scp1 inh: -10.5

How did Cn1c(SCC(=O)Nc2ccccc2)nc2ccccc2c1=O do in these assays?
GRK2 inh: 0.0; SUMO1 PPI mod: -0.3; DNMT1 block: -0.4; LMPTP block: -1.9; STEP inh: -0.7; Scp1 inh: 3.0

Results for COc1cc(C(=O)NNC(=O)C2CCC2)cc(OC)c1OC ?
GRK2 inh: 5.0; SUMO1 PPI mod: -0.2; DNMT1 block: 4.4; LMPTP block: -2.0; STEP inh: -2.0; Scp1 inh: 11.9

Results for CC(=O)Nc1ccc2c(c1)nc(CCNC(=O)c1ccccc1)n2C ?
GRK2 inh: 57.0*; SUMO1 PPI mod: -1.6; DNMT1 block: 4.6; LMPTP block: -1.5; STEP inh: -0.9; Scp1 inh: -7.8; GRK2 inh confirm: -0.7; FAM quench CP1: 98.9

What do the screens show for `CCOC(=O)c1cnc(SC2CC(=O)N(c3ccc(OC)c(OC)c3)C2=O)nc1N` (stereo not given)?
GRK2 inh: 45.0*; SUMO1 PPI mod: 3.0; DNMT1 block: -0.2; LMPTP block: -1.6; STEP inh: 0.1; Scp1 inh: -5.8; GRK2 inh confirm: -4.1; FAM quench CP1: 98.4

How did CCC(=O)N1CCC1(C)C(=O)Nc1ccc2c(c1)CCN2C(C)=O (stereo not given) do in these assays?
SUMO1 PPI mod: -0.6; DNMT1 block: 9.1; LMPTP block: 0.0; STEP inh: 0.8

How did O=C(N=Nc1c(O)[nH]c2ccc(Cl)cc12)c1cc(-c2cccs2)nc2ccccc12 do in these assays?
GRK2 inh: 0.0; SUMO1 PPI mod: -3.2; DNMT1 block: 43.7; LMPTP block: 2.0; STEP inh: 5.0; Scp1 inh: 4.0; GRK2 inh confirm: -7.1; FAM quench CP1: 96.5

How did COc1ccc(-c2nn(-c3ccccc3)cc2C2CC(c3cccs3)=NN2C(=O)CCC(=O)O)cc1 (stereo not given) do in these assays?
GRK2 inh: 0.0; SUMO1 PPI mod: -15.8; DNMT1 block: -1.9; LMPTP block: -0.5; STEP inh: 4.5; Scp1 inh: -16.3

How did CC(C(=O)Nc1ccon1)N1C(=O)c2ccccc2S1(=O)=O (stereo not given) do in these assays?
GRK2 inh: 95.0*; SUMO1 PPI mod: 6.6; DNMT1 block: 1.8; LMPTP block: -0.9; STEP inh: -1.0; Scp1 inh: -8.6; GRK2 inh confirm: -1.4; FAM quench CP1: 96.2

How did COC(=O)N1CCN(c2ccc(C(C)=O)cc2)CC1 do in these assays?
GRK2 inh: 1.0; SUMO1 PPI mod: 0.3; DNMT1 block: -4.3; LMPTP block: 1.9; STEP inh: -2.4; Scp1 inh: -6.5

Results for COC(=O)C1=C(C)N=c2s/c(=C/c3cccs3)c(=O)n2C1c1cccs1 (stereo not given) ?
GRK2 inh: 56.0*; SUMO1 PPI mod: -2.1; DNMT1 block: 4.6; LMPTP block: -3.4; STEP inh: 1.8; Scp1 inh: -8.1; GRK2 inh confirm: -2.7; FAM quench CP1: 98.0

Results for c1ccc(-c2nc(-n3nc4ccccc4n3)nc3ccccc23)cc1 ?
GRK2 inh: 4.0; SUMO1 PPI mod: -6.3; DNMT1 block: -3.8; LMPTP block: 6.2; STEP inh: 3.0; Scp1 inh: -17.8

How did Cn1c(=O)c2c(nc(Cl)n2CC(=O)NC2(C#N)CCCCC2)n(C)c1=O do in these assays?
GRK2 inh: 0.0; SUMO1 PPI mod: -1.1; DNMT1 block: 0.6; LMPTP block: -1.1; STEP inh: -0.4; Scp1 inh: 7.2

Results for O=C(N/N=C/c1ccc(O)cc1)c1[nH]c2ccc(Br)cc2c1-c1ccccc1 ?
GRK2 inh: 51.0*; SUMO1 PPI mod: -2.4; DNMT1 block: -16.6; LMPTP block: 1.9; STEP inh: 0.7; Scp1 inh: 3.8; GRK2 inh confirm: -7.5; FAM quench CP1: 100.0

What do the screens show for `Cc1nnc(SCc2c(Cl)cccc2Cl)n(N)c1=O`?
GRK2 inh: 61.0*; SUMO1 PPI mod: 3.5; DNMT1 block: -3.1; LMPTP block: -0.7; STEP inh: -0.9; Scp1 inh: -1.4; GRK2 inh confirm: 4.0; FAM quench CP1: 95.2
